Drawing on PubChem BioAssay, this text covers viability, differential viability (reversal) and inhibition for 18 compounds.

The source made the active and inactive calls.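 Rule for the calls, unless noted: active = viability at or under a set limit in both replicates, limit being median viability minus 3 SD (cut at about 48% in these data, passing the limit was not always enough); inconclusive = at or under the limit in just one replicate; inactive = at or above the limit in both replicates.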

Assay [1] is described as follows: reduced viability of SK-BR-3 breast cancer cells – cell-based, 24 h, human, pilot screen (AID 572;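 active = viability at or below 10% of carrier control in both of two separate runs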;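 note: compound exposure lasted between 18 and 24 h rather than exactly 24 h; 100% = carrier-treated control wells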). The note with it: SK-BR-3 viability, CellTiter-Glo luminescence, at 10 µM, stronger effect = lower value. Background: ATP-based viability assays read luminescence as a measure of living cells.
Assay [2] is described as follows: HUVEC growth inhibition – cell-based, human, primary screen (AID 575;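 active = viability at or below 30% in both replicate assays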;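 note: 100% = median of untreated cell wells with 0.1% DMSO on each plate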). Particulars: HUVEC proliferation, CellTiter-Glo luminescence, 72 h; at 10 µM; stronger effect = lower value. The essentials:
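Assay system: primary human umbilical vein endothelial cells / Buffer or medium: endothelial basal medium with 2% FBS plus growth supplements / Compound dosing: one dose, 10 µM final, 0.1% DMSO / Timing: 72 h treatment at 37 °C / Signal: CTG luminescence / Benchmarks: 32 DMSO-only cell-control wells (high), 32 MePR drug-control wells (low) per plate / Plate: collagen-coated 384-well format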

The nature of assay [3]: H69AR cell proliferation blockers – human, duplicate replicates, primary screen (AID 580).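 Note: 100% = mean luminescence of untreated wells and 0% = no signal.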 The note with it: H69AR lung tumor cells viability, ATP luminescence, 72 h; at 10 µM; stronger effect = lower value.
The nature of assay [4]: MRP1 drug-resistance reversers in H69AR cells – cell-based, doxorubicin co-treatment, pilot screen (AID 601;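 active = viability loss from added drug above about 55%, and viability with drug at most 40%, in both replicates, limit read from the data, passing the limit was not always enough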). The note with it: CellTiter-Glo, 72 h, at 10 µM; for differential viability (reversal): stronger effect = higher value.
Assay [5] can be described thus: yeast transport mutant growth inhibition pilot in 384-well plates, post-Golgi transport modulator project (AID 636; in the data active = inhibition above about 31%). Particulars: absorbance 615 nm, about 18 h, stronger effect = higher value.
Assay [6] is described as follows: growth suppression of yeast trafficking mutant, preliminary HTS, modulators of trafficking downstream of Golgi apparatus project, 1536-format plate, OD 615 nm (AID 637; in the data active = inhibition above about 30%). The note with it: yeast transport mutant growth, absorbance 615 nm, 18 h; stronger effect = higher value.
Where [7] appears, read: H69AR cells + 2 uM doxorubicin, measured here: viability with 2 uM doxorubicin, stronger effect = lower value.
[8] abbreviates: H69AR cells, compound alone cytotoxicity.

In the case of `COC(=O)c1ccccc1NC(=O)CN1CCC(n2nnc3cc(F)ccc32)CC1`, the viability (commonly a read-out of living cells in per cent, often relative to untreated cells) was 64% (inactive) in assay [1]; 94.9% (inactive) in assay [2]; 100% (inactive) in assay [3]; 89.7% in assay [4] (setting [7]); 100% in assay [4] (setting [8]). Also, the differential viability (reversal) in assay [4] (H69AR cells + 2 uM doxorubicin) was 10.3% (inactive). The inhibition (in general, the change of the read-out against control, counted positive when it falls) was -6.16% (inactive) in assay [5] and -1.27% (inactive) in assay [6].

As to `CS(=O)(=O)N(CC(=O)N1CCc2ccccc2C1)c1ccc2c(c1)OCO2`, the viability was 129% (inactive) in assay [1]; 102% (inactive) in assay [2]; 102% (inactive) in assay [3]; 87.8% in assay [4] (setting [7]); 102% in assay [4] (setting [8]). For the same compound, the differential viability (reversal) in assay [4] (H69AR cells + 2 uM doxorubicin) is 14.2% (inactive). Also, the values for the inhibition in assay [5] and in assay [6] were -1.04% (inactive) and 2.13% (inactive), respectively.

As for `COc1cc(C(=O)N(C)c2nnc(-c3cccnc3)s2)cc(OC)c1OC`, the viability in assay [1] is 123% (inactive); in assay [2], 89.6% (inactive); in assay [3], 82.7% (inactive); in assay [4] (setting [7]) it was 91.6%; in assay [4] (setting [8]), 82.7%. Also, the differential viability (reversal) in assay [4] (H69AR cells + 2 uM doxorubicin) was -8.95% (inactive). Further, the inhibition in assay [5] is -2.05% (inactive); in assay [6] it was 17.4% (inactive).

Turning to `CCCN1Cc2cccc(C(=O)NCc3cccs3)c2C1=O`, the viability in assay [1] was 86% (inactive); in assay [2], 111% (inactive); in assay [3], 90.6% (inactive); in assay [4] (setting [7]) it was 90.8%; in assay [4] (setting [8]), 90.6%. In addition, in assay [4] (H69AR cells + 2 uM doxorubicin), the differential viability (reversal) is -0.255% (inactive). Moreover, the values for the inhibition in assay [5] and in assay [6] were -6% (inactive) and -1.45% (inactive), respectively.

Consider `Cc1nnc(SCc2nnc(-c3ccccc3Br)o2)n1-c1ccccc1`, for which the viability was 86% (inactive) in assay [1]; 87.5% (inactive) in assay [2]; 90.2% (inactive) in assay [3]; 93.6% in assay [4] (setting [7]); 90.2% in assay [4] (setting [8]). Also, the differential viability (reversal) in assay [4] (H69AR cells + 2 uM doxorubicin) was -3.37% (inactive). The inhibition was 0.41% (inactive) in assay [5] and 0% (inactive) in assay [6].

For `CCn1nc(C(=O)O)c(=O)c2cc3c(cc21)OCO3`, the viability is 69% (inactive) in assay [1]; 86.7% (inactive) in assay [2]; 106% (inactive) in assay [3]; 99.3% in assay [4] (setting [7]); 106% in assay [4] (setting [8]). Besides, in assay [4] (H69AR cells + 2 uM doxorubicin), the differential viability (reversal) is 6.56% (inactive). The inhibition in assay [5] was -1.17% (inactive); in assay [6], 1.83% (inactive).

For the compound `Cc1ccccc1Nc1cc2ccccc2c(=O)[nH]1`, the viability in assay [1] was 95.5% (inactive); in assay [2] it was 63.8% (inactive); in assay [3] it was 102% (inactive); in assay [4] (setting [7]) it was 99.5%; in assay [4] (setting [8]), 102%. For the same compound, the differential viability (reversal) in assay [4] (H69AR cells + 2 uM doxorubicin) was 2.71% (inactive). Moreover, the inhibition in assay [5] was 4.61% (inactive); in assay [6], 17.8% (inactive).

For `CC(CCc1ccccc1)NC(=O)CSc1nc(N)cc(N)n1` (centres undefined), the viability is 114% (inactive) in assay [1]; 96.6% (inactive) in assay [2]; 94.7% (inactive) in assay [3]; 90% in assay [4] (setting [7]); 94.7% in assay [4] (setting [8]). In addition, in assay [4] (H69AR cells + 2 uM doxorubicin), the differential viability (reversal) is 4.75% (inactive). The figures for the inhibition in assay [5] and in assay [6] were -0.68% (inactive) and -1.45% (inactive), respectively.

For the compound `COC(=O)c1ccccc1OCC(=O)NC1CCCCC1`, the viability was 96% (inactive) in assay [1]; 106% (inactive) in assay [2]; 90.2% (inactive) in assay [3]; 91.9% in assay [4] (setting [7]); 90.2% in assay [4] (setting [8]). Also, the differential viability (reversal) in assay [4] (H69AR cells + 2 uM doxorubicin) was -1.72% (inactive). In addition, the inhibition was -5.21% (inactive) in assay [5] and -6.77% (inactive) in assay [6].

As for `S=c1[nH]nc(Cc2ccccc2)n1Cc1ccco1`, the viability is 78% (inactive) in assay [1]; 108% (inactive) in assay [2]; 96.3% (inactive) in assay [3]; 99.1% in assay [4] (setting [7]); 96.3% in assay [4] (setting [8]). Further, in assay [4] (H69AR cells + 2 uM doxorubicin), the differential viability (reversal) is -2.76% (inactive). Also, the inhibition in assay [5] is -1.64% (inactive); in assay [6] it was -6.94% (inactive).

As for `CCOC(=O)CNC(=O)CSc1nc(N(C)C)nc(N2CCOCC2)n1`, the viability is 88% (inactive) in assay [1]; 98.1% (inactive) in assay [2]; 89.2% (inactive) in assay [3]; 87.1% in assay [4] (setting [7]); 89.2% in assay [4] (setting [8]). In addition, the differential viability (reversal) in assay [4] (H69AR cells + 2 uM doxorubicin) is 2.04% (inactive). Also, the inhibition is -9.86% (inactive) in assay [5] and 6.45% (inactive) in assay [6].

On to `Cc1cn(C2CC3OCC3O2)c(=O)[nH]c1=O` (centres undefined), for which the viability in assay [1] was 101% (inactive); in assay [2] it was 110% (inactive); in assay [3] it was 94.2% (inactive); in assay [4] (setting [7]), 98.5%; in assay [4] (setting [8]), 94.2%. The differential viability (reversal) in assay [4] (H69AR cells + 2 uM doxorubicin) was -4.39% (inactive). In addition, the inhibition in assay [5] is -7.12% (inactive); in assay [6], -16.2% (inactive).

As to `COc1nc(OC)nc(N2CCC(C(=O)NCc3cccs3)CC2)n1`, the viability is 93% (inactive) in assay [1]; 101% (inactive) in assay [2]; 91.9% (inactive) in assay [3]; 93.3% in assay [4] (setting [7]); 91.9% in assay [4] (setting [8]). In addition, the differential viability (reversal) in assay [4] (H69AR cells + 2 uM doxorubicin) was -1.4% (inactive). For the same compound, the results for the inhibition in assay [5] and in assay [6] were -5.32% (inactive) and -9.51% (inactive), respectively.

`O=C(O)c1ccc(NC(=O)c2cccs2)cc1`: the viability in assay [1] was 87% (inactive); in assay [2], 94.7% (inactive); in assay [3], 92.5% (inactive); in assay [4] (setting [7]), 79.7%; in assay [4] (setting [8]), 92.5%. In addition, the differential viability (reversal) in assay [4] (H69AR cells + 2 uM doxorubicin) was 12.8% (inactive). Moreover, the figures for the inhibition in assay [5] and in assay [6] were -5.73% (inactive) and -4.55% (inactive), respectively.

With `CC1=C(C(=O)Nc2ccccc2C)C(c2ccc(C)o2)N2C(=O)CSC2=N1` (centres undefined), the viability in assay [1] was 105% (inactive); in assay [2] it was 106% (inactive); in assay [3] it was 96.4% (inactive); in assay [4] (setting [7]) it was 88.2%; in assay [4] (setting [8]) it was 96.4%. The differential viability (reversal) in assay [4] (H69AR cells + 2 uM doxorubicin) was 8.25% (inactive). Further, the inhibition in assay [5] was -9.04% (inactive); in assay [6], 2.26% (inactive).

Regarding `O=C(C1CCCN(S(=O)(=O)c2cccc3nonc23)C1)N1CCC(Cc2ccccc2)CC1` (centres undefined), the viability in assay [1] is 103% (inactive); in assay [2], 34.9% (inactive); in assay [3], 71.3% (inactive); in assay [4] (setting [7]), 55.2%; in assay [4] (setting [8]) it was 71.3%. In assay [4] (H69AR cells + 2 uM doxorubicin), the differential viability (reversal) is 16% (inactive). Besides, the inhibition in assay [5] is -4.21% (inactive); in assay [6], -7.17% (inactive).

On to `O=C(Nc1ccon1)c1cccc(S(=O)(=O)N2CCCC2)c1`, for which the viability was 96% (inactive) in assay [1]; 99.5% (inactive) in assay [2]; 87.8% (inactive) in assay [3]; 98.8% in assay [4] (setting [7]); 87.8% in assay [4] (setting [8]). In addition, the differential viability (reversal) in assay [4] (H69AR cells + 2 uM doxorubicin) was -10.9% (inactive). Moreover, the values for the inhibition in assay [5] and in assay [6] were -2.53% (inactive) and -0.55% (inactive), respectively.

For `CCC(C)n1ncn(-c2ccc(N3CCN(c4ccc(OCC5COC(Cn6cncn6)(c6ccc(Cl)cc6Cl)O5)cc4)CC3)cc2)c1=O` (centres undefined), the viability in assay [1] is 84% (inactive); in assay [2], 7.76% (active); in assay [3], 69.8% (inactive); in assay [4] (setting [7]), 71.8%; in assay [4] (setting [8]), 69.8%. Also, the differential viability (reversal) in assay [4] (H69AR cells + 2 uM doxorubicin) was -1.92% (inactive). For the same compound, the inhibition is 100% (active) in assay [5] and 96.7% (active) in assay [6].
